Reference: ChEMBL document CHEMBL1909525, “Synthesis and anticonvulsant activity of novel 2,6-diketopiperazine derivatives. Part 1: perhydropyrrole[1,2-a]pyrazines” (Eur J Med Chem, 2011)
Active and inactive are the calls of the source. No cut-off for these calls is given here.

Experiments:
[1] = tested on: Mus musculus; experiment: Anticonvulsant activity in albino Carworth Farms No.1 mouse assessed as protection against electric-current for 3 secs-induced seizure at 100 mg/kg, ip after 2 hrs by 6Hz minimal clonic seizure test; format: functional, organism-based; set-up: dose 100 mg/kg
Outline: (§1)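 6 Hz psychomotor seizure test in mice. Compound given i.p. as a suspension in 0.5% methylcellulose. Corneal stimulation at 32 mA, 0.2-ms monopolar rectangular pulses at 6 Hz for 3 s, from a constant-current device. Tests run 0.25–4 h after dosing. A mouse counted as protected if it resumed normal exploratory behaviour within 10 s; scored as protected/tested.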

[2] = tested on: Mus musculus; experiment: Neurotoxicity in albino Carworth Farms No.1 mouse assessed as motor impairment at 30 mg/kg, ip after 0.5 hrs by rotarod test; format: toxicity, organism-based; set-up: dose 30 mg/kg, route intraperitoneal; settings: in vivo
Outline: (§2)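 Rotorod neurotoxicity in mice at 6 r.p.m. Compound given i.p. (30, 100, 300 mg/kg) in 0.5% methylcellulose; tested at 30 min and 4 h. Impairment is inability to keep equilibrium on the rod for a given time; scored as impaired/tested.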

[3] = tested on: Mus musculus; experiment: Neurotoxicity in albino Carworth Farms No.1 mouse assessed as motor impairment at 100 mg/kg, ip after 0.5 hrs by rotarod test; format: toxicity, organism-based; set-up: dose 100 mg/kg, route intraperitoneal; settings: in vivo; outline: as §2
[4] = tested on: Mus musculus; experiment: Neurotoxicity in albino Carworth Farms No.1 mouse assessed as motor impairment at 300 mg/kg, ip after 0.5 hrs by rotarod test; format: toxicity, organism-based; set-up: dose 300 mg/kg, route intraperitoneal; settings: in vivo; outline: as §2
[5] = tested on: Mus musculus; experiment: Anticonvulsant activity in albino Carworth Farms No.1 mouse assessed as protection against electric-current for 3 secs-induced seizure at 100 mg/kg, ip after 0.25 hrs by 6Hz minimal clonic seizure test; format: functional, organism-based; set-up: dose 100 mg/kg; outline: as §1
[6] = tested on: Mus musculus; experiment: Anticonvulsant activity in albino Carworth Farms No.1 mouse assessed as protection against subcutaneous metrazol-induced seizure at 30 mg/kg, ip after 0.5 hrs; format: functional, organism-based; set-up: dose 30 mg/kg
Outline: (§3)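 Mouse scMET test. Compound given i.p. (30, 100 or 300 mg/kg) in 0.5% methylcellulose. Pentylenetetrazole 85 mg/kg (CD97) given s.c. at 0.5 or 4 h, then mice observed for 30 min. Protection is absence of clonic spasms; scored as protected/tested.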

[7] = tested on: Mus musculus; experiment: Anticonvulsant activity in albino Carworth Farms No.1 mouse assessed as protection against subcutaneous metrazol-induced seizure at 30 mg/kg, ip after 4 hrs; format: functional, organism-based; set-up: dose 30 mg/kg; outline: as §3
[8] = tested on: Mus musculus; experiment: Anticonvulsant activity in albino Carworth Farms No.1 mouse assessed as protection against subcutaneous metrazol-induced seizure at 100 mg/kg, ip after 0.5 hrs; format: functional, organism-based; set-up: dose 100 mg/kg; outline: as §3
[9] = tested on: Mus musculus; experiment: Anticonvulsant activity in albino Carworth Farms No.1 mouse assessed as protection against subcutaneous metrazol-induced seizure at 100 mg/kg, ip after 4 hrs; format: functional, organism-based; set-up: dose 100 mg/kg; outline: as §3
[10] = tested on: Mus musculus; experiment: Anticonvulsant activity in albino Carworth Farms No.1 mouse assessed as protection against subcutaneous metrazol-induced seizure at 300 mg/kg, ip after 0.5 hrs; format: functional, organism-based; set-up: dose 300 mg/kg; outline: as §3
[11] = tested on: Mus musculus; experiment: Anticonvulsant activity in albino Carworth Farms No.1 mouse assessed as protection against subcutaneous metrazol-induced seizure at 300 mg/kg, ip after 4 hrs; format: functional, organism-based; set-up: dose 300 mg/kg; outline: as §3
[12] = tested on: Mus musculus; experiment: Anticonvulsant activity in albino Carworth Farms No.1 mouse assessed as protection against electric-current for 3 secs-induced seizure at 100 mg/kg, ip after 4 hrs by 6Hz minimal clonic seizure test; format: functional, organism-based; set-up: dose 100 mg/kg; outline: as §1
[13] = tested on: Mus musculus; experiment: Neurotoxicity in albino Carworth Farms No.1 mouse assessed as motor impairment at 100 mg/kg, ip after 0.25 hrs by rotarod test; format: toxicity, organism-based; set-up: dose 100 mg/kg, route intraperitoneal; settings: in vivo
Outline: (§4)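 Rotorod neurotoxicity in mice (18–25 g) following i.p. dosing of a suspension in 0.5% methylcellulose in water, tested at intervals between 0.25 and 4 h. Impairment was scored as failure to keep equilibrium on a 6 r.p.m. rod, reported as number impaired/number tested.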

[14] = tested on: Mus musculus; experiment: Neurotoxicity in albino Carworth Farms No.1 mouse assessed as motor impairment at 100 mg/kg, ip after 2 hrs by rotarod test; format: toxicity, organism-based; set-up: dose 100 mg/kg, route intraperitoneal; settings: in vivo; outline: as §4
[15] = tested on: Mus musculus; experiment: Neurotoxicity in albino Carworth Farms No.1 mouse assessed as motor impairment at 100 mg/kg, ip after 4 hrs by rotarod test; format: toxicity, organism-based; set-up: dose 100 mg/kg, route intraperitoneal; settings: in vivo; outline: as §2
[16] = species: Mus musculus; experiment: Protective index, ratio of TD50 for albino Carworth Farms No.1 mouse to ED50 for albino Carworth Farms No.1 mouse by 6Hz minimal clonic seizure test; format: functional
Outline: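 Mouse 6 Hz (32 mA) quantification, compound given i.p. at the time of peak effect. Groups of at least eight mice at varied doses.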

[17] = tested on: Mus musculus; experiment: Anticonvulsant activity in ip dosed albino Carworth Farms No.1 mouse assessed as time needs to show peak effect for electric-current for 3 secs-induced seizure after 0.25 hrs by 6Hz minimal clonic seizure test; format: functional
[18] = tested on: Mus musculus; experiment: Neurotoxicity in albino Carworth Farms No.1 mouse assessed as motor impairment at 100 mg/kg, ip after 1 hr by rotarod test; format: toxicity, organism-based; set-up: dose 100 mg/kg, route intraperitoneal; settings: in vivo; outline: as §4
[19] = tested on: Mus musculus; experiment: Anticonvulsant activity in albino Carworth Farms No.1 mouse assessed as protection against maximal electroshock-induced seizure at 30 mg/kg, ip after 0.5 hrs; format: functional, organism-based; set-up: dose 30 mg/kg
Outline: (§5)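 Mouse MES test with compound given i.p. (30, 100 or 300 mg/kg) in 0.5% methylcellulose; tested at 0.5 and 4 h. Corneal stimulus of 50 mA at 60 Hz for 0.2 s, electrodes primed with 0.5% butacaine in 0.9% NaCl. Protection is abolition of hindlimb tonic extension; scored as protected/tested.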

[20] = tested on: Mus musculus; experiment: Anticonvulsant activity in albino Carworth Farms No.1 mouse assessed as protection against maximal electroshock-induced seizure at 30 mg/kg, ip after 4 hrs; format: functional, organism-based; set-up: dose 30 mg/kg; outline: as §5
[21] = tested on: Mus musculus; experiment: Anticonvulsant activity in albino Carworth Farms No.1 mouse assessed as protection against maximal electroshock-induced seizure at 100 mg/kg, ip after 0.5 hrs; format: functional, organism-based; set-up: dose 100 mg/kg; outline: as §5
[22] = tested on: Mus musculus; experiment: Anticonvulsant activity in albino Carworth Farms No.1 mouse assessed as protection against maximal electroshock-induced seizure at 100 mg/kg, ip after 4 hrs; format: functional, organism-based; set-up: dose 100 mg/kg; outline: as §5
[23] = tested on: Mus musculus; experiment: Anticonvulsant activity in albino Carworth Farms No.1 mouse assessed as protection against maximal electroshock-induced seizure at 300 mg/kg, ip after 0.5 hrs; format: functional, organism-based; set-up: dose 300 mg/kg; outline: as §5
[24] = tested on: Mus musculus; experiment: Anticonvulsant activity in albino Carworth Farms No.1 mouse assessed as protection against maximal electroshock-induced seizure at 300 mg/kg, ip after 4 hrs; format: functional, organism-based; set-up: dose 300 mg/kg; outline: as §5
[25] = tested on: Mus musculus; experiment: Anticonvulsant activity in albino Carworth Farms No.1 mouse assessed as protection against electric-current for 3 secs-induced seizure at 100 mg/kg, ip after 1 hr by 6Hz minimal clonic seizure test; format: functional, organism-based; set-up: dose 100 mg/kg; outline: as §1
[26] = tested on: Mus musculus; experiment: Neurotoxicity in albino Carworth Farms No.1 mouse assessed as motor impairment at 30 mg/kg, ip after 4 hrs by rotarod test; format: toxicity, organism-based; set-up: dose 30 mg/kg, route intraperitoneal; settings: in vivo; outline: as §2
[27] = tested on: Mus musculus; experiment: Neurotoxicity in albino Carworth Farms No.1 mouse assessed as motor impairment at 300 mg/kg, ip after 4 hrs by rotarod test; format: toxicity, organism-based; set-up: dose 300 mg/kg, route intraperitoneal; settings: in vivo; outline: as §2
[28] = tested on: Mus musculus; experiment: Anticonvulsant activity in ip dosed albino Carworth Farms No.1 mouse assessed as protection against maximal electroshock-induced seizure after 0.25 hrs; format: functional; settings: albino Carworth Farms No.1, ip
Outline: (§6)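 Mouse quantification at the time of peak effect, compound given i.p. in 0.5% methylcellulose. Groups of at least eight mice received varied doses until at least two points fell between 100 and 0% response. ED50 (MES, scMET) and TD50 (rotorod) with 95% CI by probit analysis (Finney). PI = TD50/ED50 MES.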

[29] = tested on: Mus musculus; experiment: Anticonvulsant activity in ip dosed albino Carworth Farms No.1 mouse assessed as protection against subcutaneous metrazol-induced seizure after 0.25 hrs; format: functional; settings: albino Carworth Farms No.1, 0.25 h; outline: as §6
[30] = Neurotoxicity in ip dosed albino Carworth Farms No.1 mouse assessed as motor impairment after 0.25 hrs by rotarod test; format: toxicity, organism-based; settings: Carworth Farms No.1 (albino), in vivo
Outline: (§7)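 Mouse quantification at the time of peak effect, compound given i.p. in 0.5% methylcellulose. Groups of at least eight mice received varied doses until at least two points fell between 100 and 0% response. PI = TD50/ED50 MES.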

[31] = species: Mus musculus; experiment: Protective index, ratio of TD50 for albino Carworth Farms No.1 mouse to ED50 for albino Carworth Farms No.1 mouse by maximal electroshock-induced seizure test; format: functional; outline: as §7
[32] = tested on: Mus musculus; experiment: Anticonvulsant activity in ip dosed albino Carworth Farms No.1 mouse assessed as time needs to show peak effect for protection against maximal electroshock-induced seizure; format: functional
[33] = tested on: Rattus norvegicus; experiment: Toxicity in albino Sprague-Dawley rat pilocarpine-induced status epilepticus model assessed as change in body weight in protected rat at 600 mg/kg, ip measured after 24 hrs of time from first stage 3 seizures; format: organism-based; set-up: dose 600 mg/kg, route intraperitoneal; settings: in vivo
Outline: (§8)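 Pilocarpine-induced status prevention in male albino Sprague-Dawley rats (150–180 g). Compound given i.p. and followed by a pilocarpine challenge. Animals were sorted as protected or non-protected, and average body weight change (g) ± S.E.M. was recorded for each group.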

[34] = tested on: Rattus norvegicus; experiment: Toxicity in albino Sprague-Dawley rat pilocarpine-induced status epilepticus model assessed as change in body weight in non-protected rat at 600 mg/kg, ip measured after 24 hrs of time from first stage 3 seizures; format: organism-based; set-up: dose 600 mg/kg, route intraperitoneal; settings: in vivo; outline: as §8
[35] = tested on: Rattus norvegicus; experiment: Anticonvulsant activity in albino Sprague-Dawley rat assessed as protection against pilocarpine-induced status epilepticus at 600 mg/kg, ip measured after time from first stage 3 seizures; format: functional, organism-based; set-up: dose 600 mg/kg
Outline: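 Male albino Sprague-Dawley rats (150–180 g) given compound i.p., then a pilocarpine challenge dose immediately (0 min) or 30 min after treatment. Outcome scored as protection or no protection from epileptic seizures, reported as number protected/number tested.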

In the case of O=C1NC(=O)[C@@H](c2ccccc2)N2CCC[C@@H]12, the Activity [1] is reported as “inactive”, the Activity [2] is reported as “Non-toxic” and the Activity [3] is reported as “Non-toxic”. The Activity [4] was “Non-toxic”, the Activity [5] was “inactive” and the Activity [6] was “inactive”. For the same compound, the Activity [7] was “inactive”, the Activity [8] was “inactive” and the Activity [9] was “inactive”. For the same compound, the Activity [10] was “inactive”, the Activity [11] was “inactive” and the Activity [12] was “inactive”. The Activity [13] was “Non-toxic”, the Activity [14] was “Non-toxic” and the Activity [15] was “Non-toxic”. For the same compound, the “Ratio TD50/ED50” value [16] was 12.2, the Time [17] was 0.25 h and the Activity [18] was “Non-toxic”. The Activity [19] was “inactive”, the Activity [20] was “inactive” and the Activity [21] was “inactive”. The Activity [22] was “inactive”, the Activity [23] was “inactive” and the Activity [24] was “inactive”. For the same compound, the Activity [25] was “inactive”, the Activity [26] was “Non-toxic” and the Activity [27] was “Non-toxic”.
For Cl.O=C1[C@H](c2ccccc2)N2CCC[C@H]2C(=O)N1CCc1ccccc1, the Activity [2] was “Non-toxic”, the Activity [3] was “Non-toxic” and the Activity [4] was “Non-toxic”. For the same compound, the Activity [6] was “inactive”, the Activity [7] was “inactive” and the Activity [8] was “inactive”. The Activity [9] was “inactive”, the Activity [10] was “inactive” and the Activity [11] was “inactive”. For the same compound, the ED50 [28] was 80.6 mg/kg, the ED50 [29] was > 200 mg/kg and the TD50 at 0.25 h [30] was 178 mg/kg. The “Ratio TD50/ED50” value [31] was 2.2, the Time [32] was 0.25 h and the Activity [33] was -10 g. The Activity [34] was -18.8 g, the Activity [19] was “inactive” and the Activity [20] was “inactive”. The Activity [21] was “Active”, the Activity [22] was “inactive” and the Activity [23] was “Active”. For the same compound, the Activity [24] was “Active”, the Activity [26] was “Non-toxic” and the Activity [27] was “Non-toxic”. The Activity [35] was “inactive”.
